# Measurements from ChEMBL document CHEMBL3526053, “Species-dependent uptake of glycylsarcosine but not oseltamivir in Pichia pastoris expressing the rat, mouse, and human intestinal peptide transporter PEPT1” (Drug Metab Dispos, 2012).
# Non-standard residues stand in square brackets, D forms with d. Residues, ends and D or L forms follow the SMILES beside them. Sar = CNCC(=O)O
# B1: Solute carrier family 15 member 1 (Homo sapiens) (protein)
# chain: MGMSKSHSFFGYPLSIFFIVVNEFCERFSYYGMRAILILYFTNFISWDDNLSTAIYHTFVALCYLTPILGALIADSWLGKFKTIVSLSIVYTIGQAVTSVSSINDLTDHNHDGTPDSLPVHVVLSLIGLALIALGTGGIKPCVSAFGGDQFEEGQEKQRNRFFSIFYLAINAGSLLSTIITPMLRVQQCGIHSKQACYPLAFGVPAALMAVALIVFVLGSGMYKKFKPQGNIMGKVAKCIGFAIKNRFRHRSKAFPKREHWLDWAKEKYDERLISQIKMVTRVMFLYIPLPMFWALFDQQGSRWTLQATTMSGKIGALEIQPDQMQTVNAILIVIMVPIFDAVLYPLIAKCGFNFTSLKKMAVGMVLASMAFVVAAIVQVEIDKTLPVFPKGNEVQIKVLNIGNNTMNISLPGEMVTLGPMSQTNAFMTFDVNKLTRINISSPGSPVTAVTDDFKQGQRHTLLVWAPNHYQVVKDGLNQKPEKGENGIRFVNTFNELITITMSGKVYANISSYNASTYQFFPSGIKGFTISSTEIPPQCQPNFNTFYLEFGSAYTYIVQRKNDSCPEVKVFEDISANTVNMALQIPQYFLLTCGEVVFSVTGLEFSYSQAPSNMKSVLQAGWLLTVAVGNIIVLIVAGAGQFSKQWAEYILFAALLLVVCVIFAIMARFYTYINPAEIEAQFDEDEKKNRLEKSNPYFMSGANSQKQM
# B2: Solute carrier family 15 member 1 (Rattus norvegicus) (protein)
# chain: MGMSKSRGCFGYPLSIFFIVVNEFCERFSYYGMRALLVLYFRNFLGWDDDLSTAIYHTFVALCYLTPILGALIADSWLGKFKTIVSLSIVYTIGQAVISVSSINDLTDHDHDGSPNNLPLHVALSMIGLALIALGTGGIKPCVSAFGGDQFEEGQEKQRNRFFSIFYLAINAGSLLSTIITPILRVQQCGIHSQQACYPLAFGVPAALMAVALIVFVLGSGMYKKFQPQGNIMGKVAKCIRFAIKNRFRHRSKAFPKRNHWLDWAKEKYDERLISQIKIMTKVMFLYIPLPMFWALFDQQGSRWTLQATTMTGKIGTIEIQPDQMQTVNAILIVIMVPIVDAVVYPLIAKCGFNFTSLKKMTVGMFLASMAFVVAAIVQVEIDKTLPVFPSGNQVQIKVLNIGNNDMAVYFPGKNVTVAQMSQTDTFMTFDVDQLTSINVSSPGSPGVTTVAHEFEPGHRHTLLVWGPNLYRVVKDGLNQKPEKGENGIRFVSTLNEMITIKMSGKVYENVTSHSASNYQFFPSGQKDYTINTTEIAPNCSSDFKSSNLDFGSAYTYVIRSRASDGCLEVKEFEDIPPNTVNMALQIPQYFLLTCGEVVFSVTGLEFSYSQAPSNMKSVLQAGWLLTVAIGNIIVLIVAEAGHFDKQWAEYVLFASLLLVVCIIFAIMARFYTYINPAEIEAQFDEDEKKKGVGKENPYSSLEPVSQTNM
# B3: Solute carrier family 15 member 1 (Mus musculus) (protein)
# chain: MGMSKSRGCFGYPLSIFFIVVNEFCERFSYYGMRALLVLYFRNFLGWDDNLSTAIYHTFVALCYLTPILGALIADSWLGKFKTIVSLSIVYTIGQAVISVSSINDLTDHDHNGSPDSLPVHVALSMVGLALIALGTGGIKPCVSAFGGDQFEEGQEKQRNRFFSIFYLAINGGSLLSTIITPILRVQQCGIHSQQACYPLAFGVPAALMAVALIVFVLGSGMYKKFQPQGNIMGKVAKCIGFAIKNRFRHRSKAYPKREHWLDWAKEKYDERLISQIKMVTKVMFLYIPLPMFWALFDQQGSRWTLQATTMNGKIGAIEIQPDQMQTVNAILIVIMVPIVDAVVYPLIAKCGFNFTSLKKMTVGMFLASMAFVVAAIVQVEIDKTLPVFPGGNQVQIKVLNIGNNNMTVHFPGNSVTLAQMSQTDTFMTFDIDKLTSINISSSGSPGVTTVAHDFEQGHRHTLLVWNPSQYRVVKDGLNQKPEKGENGIRFVNTLNEMVTIKMSGKVYENVTSHNASGYQFFPSGEKQYTINTTAVAPTCLTDFKSSNLDFGSAYTYVIRRASDGCLEVKEFEDIPPNTVNMALQIPQYFLLTCGEVVFSVTGLEFSYSQAPSNMKSVLQAGWLLTVAVGNIIVLIVAGAGHFPKQWAEYILFASLLLVVCVIFAIMARFYTYINPAEIEAQFDEDEKKKGIGKENPYSSLEPVSQTNM
# Columns and labels:
# [1] = tested on: PEPT1; assay: Drug uptake in Xenopus laevis oocytes expressing chicken PEPT1 measured at pH 6 and -60 mV by two-electrode voltage-clamp electrophysiology; type: ADME, cell-based, Gallus gallus; conditions: Xenopus laevis oocytes expressing chicken PEPT1, pH 6
# [2] = Ratio of Km for human recombinant PEPT1 expressed in Pichia pastoris GS115 to Km for rat recombinant PEPT1 expressed in Pichia pastoris GS115; type: ADME
# [3] = tested on: PEPT1; assay: Drug uptake in CHO cells expressing pig PEPT1 measured at pH 6; type: ADME, cell-based, Sus scrofa; conditions: CHO cells expressing pig PEPT1, pH 6
# [4] = biological target: T1, Solute carrier family 15 member 1 (Oryctolagus cuniculus, UniProt P36836); assay: Drug uptake in Xenopus laevis oocytes expressing rabbit PEPT1 measured at pH 5.5 and -60 mV by two-electrode voltage-clamp electrophysiology; type: ADME, cell-based
# T1 sequence (P36836 whole entry): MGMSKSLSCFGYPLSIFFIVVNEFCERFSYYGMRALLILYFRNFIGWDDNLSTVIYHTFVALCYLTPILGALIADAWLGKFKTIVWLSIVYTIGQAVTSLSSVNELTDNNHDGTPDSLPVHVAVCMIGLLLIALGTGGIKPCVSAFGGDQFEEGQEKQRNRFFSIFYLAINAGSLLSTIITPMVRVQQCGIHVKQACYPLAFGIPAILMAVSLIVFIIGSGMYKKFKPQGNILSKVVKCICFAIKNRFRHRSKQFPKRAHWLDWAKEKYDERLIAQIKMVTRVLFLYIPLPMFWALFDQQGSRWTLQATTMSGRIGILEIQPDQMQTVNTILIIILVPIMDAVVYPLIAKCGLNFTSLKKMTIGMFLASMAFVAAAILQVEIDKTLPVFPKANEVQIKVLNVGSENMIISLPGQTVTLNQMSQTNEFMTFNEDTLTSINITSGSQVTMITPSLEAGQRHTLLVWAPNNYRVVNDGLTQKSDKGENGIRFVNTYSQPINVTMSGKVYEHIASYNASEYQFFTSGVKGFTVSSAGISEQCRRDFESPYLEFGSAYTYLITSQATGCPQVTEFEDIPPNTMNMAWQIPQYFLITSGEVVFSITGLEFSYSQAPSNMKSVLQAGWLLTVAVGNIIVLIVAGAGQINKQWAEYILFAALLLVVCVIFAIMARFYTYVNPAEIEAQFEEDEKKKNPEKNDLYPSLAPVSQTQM
# [5] = tested on: PEPT1; assay: Drug uptake in human HeLa cells expressing monkey PEPT1 measured at pH 6; type: ADME, cell-based, Macaca mulatta; conditions: rhesus monkey, HeLa cells expressing monkey PEPT1, pH 6
# [6] = tested on: PEPT1; assay: Drug uptake in Xenopus laevis oocytes expressing salmon PEPT1 measured at pH 6.5 and -60 mV by two-electrode voltage-clamp electrophysiology; type: ADME, cell-based; conditions: salmonidae, Xenopus laevis oocytes expressing salmon PEPT1, pH 6.5
# [7] = tested on: PEPT1; assay: Drug uptake in CHO cells expressing chicken PEPT1 measured at pH 6; type: ADME, cell-based, Gallus gallus; conditions: CHO cells expressing chicken PEPT1, pH 6
# [8] = tested on: PEPT1; assay: Drug uptake in Xenopus laevis oocytes expressing sheep PEPT1 measured at pH 5.5 and -60 mV by two-electrode voltage-clamp electrophysiology; type: ADME, cell-based, Ovis aries; conditions: Xenopus laevis oocytes expressing sheep PEPT1, pH 5.5
# [9] = tested on: PEPT1; assay: Ratio of Km for human recombinant PEPT1 expressed in Pichia pastoris GS115 to Km for mouse recombinant PEPT1 expressed in Pichia pastoris GS115; type: ADME; conditions: not told
# [10] = substrate: CN(CC(=O)O)C(=O)CN; assay: Activity at human recombinant PEPT1 expressed in Pichia pastoris GS115 after 30s by dual-channel liquid scintillation counting analysis; type: ADME
# How it was run: (§1)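 [3H]GlySar concentration series 0.005-10 mM, 30-s uptake at 24°C in 100 mM potassium phosphate pH 6.5. Cells come from His+Mut+ GS115 transformants induced 20-24 h in methanol medium. Uptake is normalised to OD600. Data are fitted to Michaelis-Menten plus a first-order nonsaturable term (Kd), weighting unity. Parameters are mean ± SE (n=9).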
# [11] = substrate: CN(CC(=O)O)C(=O)CN; assay: Drug uptake in human HeLa cells expressing human PEPT1 measured at pH 6; type: ADME, cell-based
# [12] = substrate: CN(CC(=O)O)C(=O)CN; assay: Drug uptake in Xenopus laevis oocytes expressing rat PEPT1 measured at pH 6; type: ADME, cell-based
# [13] = substrate: CN(CC(=O)O)C(=O)CN; assay: Activity at rat recombinant PEPT1 expressed in Pichia pastoris GS115 after 30s by dual-channel liquid scintillation counting analysis; type: ADME; how it was run: as §1
# [14] = substrate: CN(CC(=O)O)C(=O)CN; assay: Drug uptake in Xenopus laevis oocytes expressing mouse PEPT1 measured at pH 5.5 and -60 mV by two-electrode voltage-clamp electrophysiology; type: ADME, cell-based
# [15] = substrate: CN(CC(=O)O)C(=O)CN; assay: Activity at mouse recombinant PEPT1 expressed in Pichia pastoris GS115 after 30s by dual-channel liquid scintillation counting analysis; type: ADME; how it was run: as §1
molecule,measurement,setting,value
CN(CC(=O)O)C(=O)CN [GLYCYLSARCOSINE] (H-Gly-[Sar]-OH),Km,[1],470 µM
same,Ratio,[2],5.4
same,Km,[3],940 µM
same,Km,[4],1900 µM
same,Km,[5],350 µM
same,Km,[6],500 µM
same,Km,[7],2600 µM
same,Km,[8],610 µM
same,selectivity ratio,[9],2.9
B1,Km,[10],860 µM
same,Km,[11],290 µM
B2,Km,[12],240 µM
same,Km,[13],160 µM
B3,Km,[14],750 µM
same,Km,[15],300 µM
